Each block holds one compound with its values, some of them ahead of it.
Tests used:
Nucleic Acid [1] = experiment: Apparent binding constant against calf thymus DNA was determined; assay type: nucleic-acid assay; details: Bos taurus
Tumor Cell line = experiment: In vitro anticancer activity against cultured 60 human tumor cell lines; assay type: functional
Summary of the method: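 NCI screen panel of about 60 human tumor cell lines from nine tissue types. GI50 is the concentration causing 50% growth inhibition, reported as the mean-graph midpoint (mean of the individual cell-line GI50 values).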

Nucleic Acid [2] = experiment: Concentration of compound required for cross linking 50% of T-7 DNA, Acid; assay type: functional
Summary of the method: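 T-7 coliphage DNA was incubated with drug at 5–200 μM in citrate phosphate, 10 mM Na⁺, pH 4.0, aerobically for 4 h. The cross-linked fraction came from Hoechst 33258 fluorescence (ex 355/em 460 nm) read before and after a 95 °C heat and ice chill, relative to a drug-free control; ICL50 is the drug concentration giving 50% cross-linking.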

Nucleic Acid [3] = experiment: Concentration of compound required for cross linking 50% of T-7 DNA, Na2S2O4; assay type: functional
Summary of the method: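 T-7 coliphage DNA (100 μM) with drug at 0.5–15 μM in 0.015 M Tris·HCl, pH 7.4, was deaerated and given a 10-fold molar excess of Na₂S₂O₄ for 60 min under argon. Hoechst 33258 (100 nM) fluorescence (ex 355/em 460 nm) was read before and after heating at 95 °C and chilling. Cross-linked fraction was taken relative to a drug-free control; ICL50 is the concentration giving 50% cross-linked DNA.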

Nucleic Acid [4] = experiment: Compound was tested on efficacy of Cross-Linking of tyrT DNA, acid at >400 uM; assay type: functional
Summary of the method: (§1)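 The labeled 162-bp tyrT DNA fragment was incubated with drug in citrate phosphate, pH 4.0, aerobically for 2 h. It was ethanol-precipitated, denatured at 94 °C for 4 min, and resolved on an 8% denaturing polyacrylamide gel at about 55 °C; cross-linked bands were detected by phosphor screen.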

Nucleic Acid [5] = experiment: Concentration of compound required for cross linking 5% of tyrT DNA, Na2S2O4; assay type: functional
Summary of the method: (§2)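 The 5'-³²P-labeled 162-bp tyrT DNA fragment (10 ng) was mixed with drug at various concentrations in Tris/EDTA buffer and deaerated with nitrogen. Dithionite was added from a 50 mM stock, and the mix was kept on ice in the dark for 1 h. After ethanol precipitation it was denatured at 94 °C for 4 min and run on an 8% denaturing polyacrylamide gel; cross-linked species were quantified by phosphor screen.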

Nucleic Acid [6] = experiment: Concentration of compound required for cross linking 50% of tyrT DNA, Na2S2O4; assay type: functional; summary of the method: as §2
Nucleic Acid [7] = experiment: Concentration of compound required for cross linking 50% of pBR322 DNA, Na2S2O4; assay type: functional
Summary of the method: (§3)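 pBR322 DNA linearized with EcoRI and 3'-end labeled with α-³²P-dATP by Klenow. About 100 ng was mixed with drug at various concentrations in 10 mM sodium phosphate/1 mM EDTA, pH 7.5, argon-deaerated, then reduced with dithionite for 45 min at room temperature. It was then denatured in 30% DMSO strand-separation buffer at 90 °C for 5 min, run on 1% agarose, and the cross-linked fraction quantified by phosphorimaging.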

Nucleic Acid [8] = experiment: Compound was tested on efficacy of Cross-Linking of pBR322 DNA, acid at 1 uM; assay type: functional
Summary of the method: (§4)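 The 3'-³²P-labeled, EcoRI-linearized pBR322 DNA was incubated with drug in 10 mM sodium phosphate, pH 4, aerobically for 2 h with no reductant. It was heat-denatured in DMSO strand-separation buffer and separated on 1% agarose, and percent cross-linked DNA was quantified by phosphorimaging.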

Nucleic Acid [9] = experiment: Concentration of compound required for cross linking 50% T-7 DNA, Acid; assay type: functional
Summary of the method: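 T-7 coliphage DNA (100 μM) with drug at 5–200 μM in citrate phosphate buffer, 10 mM Na+, pH 4.0, incubated aerobically 4 h. Diluted into 5 mM Tris/0.5 mM EDTA pH 8.0 with 100 nM Hoechst 33258; fluorescence (ex 355/em 460 nm) read before and after heat denaturation (95 °C, 5 min), ice chill and room-temperature renaturation. Cross-linked fraction computed against drug-free controls; ICL50 = drug concentration giving 50% cross-linked DNA.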

Nucleic Acid [10] = experiment: Compound was tested on efficacy of Cross-Linking of tyrT DNA, acid at a concentration 400 uM; assay type: functional; summary of the method: as §1
Nucleic Acid [11] = experiment: Compound was tested on efficacy of Cross-Linking of pBR322 DNA, acid at 40 uM; assay type: functional; summary of the method: as §4
Nucleic Acid [12] = experiment: Compound was tested on efficacy of Cross-Linking of pBR322 DNA, Na2S2O4; assay type: functional; summary of the method: as §3

Structure (SMILES): CO[C@@]12[C@H](COC(N)=O)C3=C(C(O)=C(C)/C(=N\CCCN(C)CCC/N=C4/C(=O)C5=C(C(O)=C4C)N4CC6NC6[C@]4(OC)[C@@H]5COC(N)=O)C3=O)N1C[C@@H]1N[C@@H]12 (some centres not stated)
- K app (Nucleic Acid [1]): 80000 M⁻¹
- GI50 (Tumor Cell line): 2.51 µM
- ICL50 (Nucleic Acid [2]): 20 µM
- ICL50 (Nucleic Acid [3]): 1.5 µM
- Cross linking (Nucleic Acid [4]): 1.8%
- ICL5 (Nucleic Acid [5]): 10 µM
- ICL50 (Nucleic Acid [6]): 150 µM
- ICL50 (Nucleic Acid [7]): 0.5 µM
- inhibition (Nucleic Acid [8]): 10%

- K app (Nucleic Acid [1]): 17000 M⁻¹
- GI50 (Tumor Cell line): 0.832 µM
Structure (SMILES): CO[C@@]12[C@H](COC(N)=O)C3=C(C(=O)C(C)=C(N)C3=O)N1C[C@@H]1N[C@@H]12 [MITOMYCIN]
- ICL50 (Nucleic Acid [9]): > 200 µM
- ICL50 (Nucleic Acid [3]): 10 µM
- ICL5 (Nucleic Acid [5]): 55 µM
- ICL50 (Nucleic Acid [6]): Infinity

Structure (SMILES): CO[C@@]12[C@H](COC(N)=O)C3=C(C(=O)C(C)=C(NCCCCNC4=C(C)C(=O)C5=C(C4=O)[C@@H](OC(N)=O)[C@@]4(OC)[C@H]6N[C@H]6CN54)C3=O)N1C[C@@H]1N[C@@H]12
- K app (Nucleic Acid [1]): 50000 M⁻¹
- GI50 (Tumor Cell line): 69.2 µM
- ICL50 (Nucleic Acid [2]): > 200 µM
- ICL50 (Nucleic Acid [3]): 2.6 µM
- Cross linking (Nucleic Acid [10]): 0.6%
- ICL5 (Nucleic Acid [5]): 20 µM
- ICL50 (Nucleic Acid [6]): Infinity
- Cross linking (Nucleic Acid [11]): < 10%
- ICL50 (Nucleic Acid [12]): 3.8 µM

Structure (SMILES): CO[C@@]12[C@H](COC(N)=O)C3=C(C(=O)C(C)=C(NCCCCCCCCCCCCNC4=C(C)C(=O)C5=C(C4=O)[C@@H](OC(N)=O)[C@@]4(OC)[C@H]6N[C@H]6CN54)C3=O)N1C[C@@H]1N[C@@H]12
- GI50 (Tumor Cell line): 4.47 µM
- Cross linking (Nucleic Acid [11]): 10%
- ICL50 (Nucleic Acid [7]): 1.7 µM

Reference: ChEMBL document CHEMBL1148332, “Mitomycin dimers: polyfunctional cross-linkers of DNA” (2004)
